Data published in ChEMBL document CHEMBL1629563, “Pharmacokinetic and safety evaluation of BILR 355, a second-generation nonnucleoside reverse transcriptase inhibitor, in healthy volunteers” (Antimicrob Agents Chemother, 2008).

Key:
Homo sapiens [1] = test: Toxicity in healthy human assessed as occurrence of vomiting at 12.5 mg, po administered as single dose relative to control; format: organism-based; conditions: in vivo
Homo sapiens [2] = test: Toxicity in healthy human assessed as occurrence of migraine at 12.5 mg, po administered as single dose relative to control; format: organism-based; conditions: in vivo
Homo sapiens [3] = test: Toxicity in healthy human assessed as occurrence of increase in alanine aminotransferase level at 100 mg, po administered as single dose relative to control; format: organism-based; conditions: in vivo
Homo sapiens [4] = test: Toxicity in healthy human assessed as occurrence of maculopapular rash at 1 mg, po administered as single dose relative to control; format: organism-based; conditions: in vivo
Homo sapiens [5] = test: Toxicity in healthy human assessed as occurrence of flatulence at 12.5 mg, po administered as single dose relative to control; format: organism-based; conditions: in vivo
Homo sapiens [6] = test: Toxicity in healthy human assessed as occurrence of herpes simplex at 12.5 mg, po administered as single dose relative to control; format: organism-based; conditions: in vivo
Homo sapiens [7] = test: Toxicity in healthy human assessed as occurrence of herpes simplex at 50 mg, po administered as single dose relative to control; format: organism-based; conditions: in vivo
Homo sapiens [8] = test: Toxicity in healthy human assessed as occurrence of frequent bowel movements at 12.5 mg, po administered as single dose relative to control; format: organism-based; conditions: in vivo
[9] = Renal clearance in healthy human at 25 mg, po administered as single dose coadministered with 100 mg of ritonavir by high-pressure liquid chromatography-tandem mass spectrometry/mass spectrometry method; format: ADME, organism-based, Kidney; conditions: in vivo, read-out: CL_renal (converted)
[10] = Renal clearance in healthy human at 50 mg, po administered as single dose coadministered with 100 mg of ritonavir by high-pressure liquid chromatography-tandem mass spectrometry/mass spectrometry method; format: ADME, organism-based, Kidney; conditions: in vivo, read-out: CL_renal (converted)
[11] = Renal clearance in healthy human at 62.5 mg, po administered as single dose coadministered with 100 mg of ritonavir by high-pressure liquid chromatography-tandem mass spectrometry/mass spectrometry method; format: ADME, organism-based, Kidney; conditions: in vivo, read-out: CL_renal (converted)
[12] = Renal clearance in healthy human at 87.5 mg, po administered as single dose coadministered with 100 mg of ritonavir by high-pressure liquid chromatography-tandem mass spectrometry/mass spectrometry method; format: ADME, organism-based, Kidney; conditions: in vivo, read-out: CL_renal (converted)
Summary of the method: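 Healthy male volunteers, fasted overnight, got one oral dose in PEG solution with 200 ml water. Ritonavir 100 mg was given 10 h before and again with the dose. Urine was collected quantitatively over 0–6, 6–24 and 24–72 h and stored at −20°C, then assayed by validated HPLC-MS/MS. CLR = amount excreted unchanged over an interval / plasma AUC over the same interval.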

Homo sapiens [13] = test: Ratio of AUC (0 to infinity) in human at 75 mg, po in presence of 100 mg of ritonavir to AUC (0 to infinity) in human at 75 mg, po; format: ADME, organism-based; conditions: in vivo
Homo sapiens [14] = test: Toxicity in high fat fed healthy human assessed as occurrence of diarrhea at 50 mg, po administered as single dose coadministered with 100 mg of ritonavir; format: organism-based; conditions: in vivo
Homo sapiens [15] = test: Toxicity in healthy human assessed as occurrence of fatigue at 5 mg, po administered as single dose coadministered with 100 mg of ritonavir; format: organism-based; conditions: in vivo
Homo sapiens [16] = test: Toxicity in healthy human assessed as occurrence of fatigue at 75 mg, po administered as single dose coadministered with 100 mg of ritonavir; format: organism-based; conditions: in vivo
[17] = AUC (0 to last) in healthy human at 50 mg, po administered as single dose; format: ADME, organism-based; set-up: dose 50 mg, route oral, time 0 - last; conditions: plasma
Summary of the method: (§1)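 Healthy male volunteers, six active plus two placebo per dose group, single oral dose in PEG solution with 200 ml water after overnight fast; breakfast 60 to 90 min post-dose. EDTA plasma sampled predose to 144 h. Assayed by validated LC-MS/MS after protein precipitation. Noncompartmental analysis, AUC by linear up/log down trapezoidal rule; Vss = CL/F·(MRTp.o. − 1/Ka).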

[18] = Tmax in healthy human at 25 mg, po administered as single dose; format: ADME, organism-based; conditions: in vivo
Homo sapiens [19] = test: Apparent oral clearance in healthy human at 75 mg, po administered as single dose; format: ADME, organism-based; conditions: in vivo; summary of the method: as §1
Homo sapiens [20] = test: Ratio of half life in human at 25 mg, po in presence of 100 mg of ritonavir to half life in human at 25 mg, po; format: ADME, organism-based; conditions: in vivo
Homo sapiens [21] = test: Toxicity in healthy human assessed as occurrence of abdominal pain at 75 mg, po administered as single dose relative to control; format: organism-based, Abdomen; conditions: in vivo
[22] = Mean residence time in healthy human at 5 mg, po administered as single dose; format: ADME, organism-based; conditions: in vivo
[23] = Mean residence time in healthy human at 100 mg, po administered as single dose; format: ADME, organism-based; conditions: in vivo
[24] = Apparent volume of distribution at steady state in healthy human at 100 mg, po administered as single dose; format: ADME, organism-based; conditions: in vivo, read-out: Vss/F; summary of the method: as §1
[25] = Drug excretion in healthy human urine assessed as unchanged drug at 5 mg, po administered as single dose by high-pressure liquid chromatography-tandem mass spectrometry/mass spectrometry method; format: ADME, organism-based; conditions: read-out: Drug uptake
Summary of the method: (§2)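 Urine was collected by weight after one oral dose of BILR 355 in PEG solution in fasted healthy males. Intervals were predose blank, 0-6, 6-24 and 24-72 h, with the bladder voided before each. Aliquots were stored at −20°C and assayed by LC-MS/MS. fe = amount of unchanged drug excreted (Ae) as a percentage of the administered dose.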

[26] = Drug excretion in healthy human urine assessed as unchanged drug in healthy human at 12.5 mg, po administered as single dose by high-pressure liquid chromatography-tandem mass spectrometry/mass spectrometry method; format: ADME, organism-based; conditions: read-out: Drug uptake; summary of the method: as §2
[27] = AUC (0 to infinity) in healthy human at 75 mg, po administered as single dose coadministered with 100 mg of ritonavir; format: ADME, organism-based; set-up: dose 75 mg, route oral, time infinity; conditions: plasma
Summary of the method: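 Healthy male volunteers, fasted. Ritonavir 100 mg given 10 h before and again together with single oral BILR 355 in PEG solution. EDTA plasma sampled predose to 144 h. LC-MS/MS assay after protein precipitation. Noncompartmental analysis, AUC by linear up/log down trapezoidal rule; Vss = CL/F·(MRTp.o. − 1/Ka).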

[28] = Cmax in high fat fed healthy human at 50 mg, po administered as single dose coadministered with 100 mg of ritonavir by high-pressure liquid chromatography-tandem mass spectrometry/mass spectrometry method; format: ADME, organism-based; set-up: dose 50 mg, route oral; conditions: in vivo
Summary of the method: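 Fed cohort: healthy males ate an FDA-recipe high-fat breakfast (about 150/250/500-600 cal from protein/carbohydrate/fat) 30 min before a 50 mg oral dose of BILR 355 in PEG solution. Ritonavir 100 mg was given 10 h before and with the dose. Plasma was sampled over 144 h and assayed by LC-MS/MS. Noncompartmental analysis gave Cmax and Vz/F. Vss/F = CL/F·(MRTp.o. − 1/Ka).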

[29] = Tmax in healthy human at 50 mg, po administered as single dose coadministered with 100 mg of ritonavir; format: ADME, organism-based; conditions: in vivo
Homo sapiens [30] = test: Toxicity in healthy human assessed as occurrence of headache at 50 mg, po administered as single dose relative to control; format: organism-based; conditions: in vivo

CCN1c2ncc(CCOc3cc[n+]([O-])c4ccccc34)cc2C(=O)N(C)c2cccnc21 [BILR 355]
Activity (Homo sapiens [1]): 0% | Activity (Homo sapiens [2]): 0% | Activity (Homo sapiens [3]): 0% | Activity (Homo sapiens [4]): 0% | Activity (Homo sapiens [5]): 0% | Activity (Homo sapiens [6]): 0% | Activity (Homo sapiens [7]): 0% | Activity (Homo sapiens [8]): 0% | CL renal [9]: 6.5 mL/min | CL renal [10]: 4.87 mL/min | CL renal [11]: 7.17 mL/min | CL renal [12]: 8.2 mL/min | Ratio (Homo sapiens [13]): 15 | Activity (Homo sapiens [14]): 0% | Activity (Homo sapiens [15]): 0% | Activity (Homo sapiens [16]): 0% | AUC(0-t) [17]: 406 ng·h/mL | Tmax [18]: 50 min | CL/F (Homo sapiens [19]): 272 L/h | Ratio (Homo sapiens [20]): 3.3 | Activity (Homo sapiens [21]): 16.7% | MRT [22]: 7.74 h | MRT [23]: 2.23 h | Vd/F [24]: 163 L | dose excreted [25]: 0.172% | dose excreted [26]: 0.212% | AUC(0-inf) [27]: 12300 ng·h/mL | Cmax [28]: 430 ng/mL | Tmax [29]: 57.5 min | Activity (Homo sapiens [30]): 16.7%
